The target of series [1] is T1, Broad substrate specificity ATP-binding cassette transporter ABCG2 (Homo sapiens, UniProt Q9UNQ0).
T1 sequence (Q9UNQ0 whole entry): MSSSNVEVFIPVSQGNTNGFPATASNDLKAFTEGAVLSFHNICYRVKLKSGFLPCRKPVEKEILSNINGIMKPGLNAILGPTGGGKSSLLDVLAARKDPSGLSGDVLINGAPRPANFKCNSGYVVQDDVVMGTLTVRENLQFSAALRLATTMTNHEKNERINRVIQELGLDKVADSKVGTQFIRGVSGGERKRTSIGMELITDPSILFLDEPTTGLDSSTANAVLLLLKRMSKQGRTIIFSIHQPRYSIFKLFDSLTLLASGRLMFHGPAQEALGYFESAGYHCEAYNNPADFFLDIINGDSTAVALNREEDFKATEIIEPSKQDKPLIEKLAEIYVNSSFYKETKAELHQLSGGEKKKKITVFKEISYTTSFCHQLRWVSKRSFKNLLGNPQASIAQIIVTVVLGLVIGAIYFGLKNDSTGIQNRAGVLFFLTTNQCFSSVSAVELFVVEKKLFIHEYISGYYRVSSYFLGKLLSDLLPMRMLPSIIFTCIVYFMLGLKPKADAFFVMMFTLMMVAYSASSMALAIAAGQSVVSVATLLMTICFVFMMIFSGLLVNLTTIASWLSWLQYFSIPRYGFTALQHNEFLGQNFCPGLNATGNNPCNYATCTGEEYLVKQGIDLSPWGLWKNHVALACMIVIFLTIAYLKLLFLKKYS
As to the kind of experiment: Reversal of human ABCG2-mediated multidrug resistance in HEK293/R482 cells assessed as potentiation of mitoxantrone-induced cytotoxicity after 72 hrs by CCK8 assay. Type of series: cell-based. The gist of the method: (§1)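 Cells were seeded at 5000/well for 24 h, then given colchicine, etoposide, mitoxantrone or topotecan ± non-toxic modulator (0.5–3.0 μM) for 72 h, with DMSO up to 0.5%. IC50 came from fitted curves (mean ± SD, three experiments). Fold-reversal = IC50 without modulator ÷ IC50 with modulator.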

The target of series [2] is T1, Broad substrate specificity ATP-binding cassette transporter ABCG2. As to the kind of experiment: Reversal of human ABCG2-mediated multidrug resistance in HEK293/R482 cells assessed as fold-change in topotecan IC50 at 1 uM after 72 hrs by CCK8 relative to topotecan IC50. Type of series: cell-based. The method, boiled down:
as §1

Series [3] shares this target. As to the kind of experiment: Reversal of ABCG2 (unknown origin)-mediated multidrug resistance in human H460-MX20 cells assessed as fold change in mitoxantrone IC50 at 2 uM after 72 hrs by MTT assay relative to mitoxantrone IC50. The series is classed as cell-based. The method, boiled down:
(§2)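 Cells held drug-free 7 days, seeded at 5000 per well for 24 h, then exposed 72 h to mitoxantrone or topotecan dilutions with DMSO (≤0.5%), LCA 0.5–3.0 μM, or Ko143 1.0 μM. Viability was read by MTT. IC50 came from fitted dose-response curves of three independent experiments. Fold-reversal = IC50 without modulator divided by IC50 with modulator.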
Background: Formazan colour is commonly taken as a measure of viable cells.

The target is the same in series [4]. The series is described as follows: Reversal of ABCG2 (unknown origin)-mediated multidrug resistance in human H460-MX20 cells assessed as fold change in topotecan IC50 at 3 uM after 72 hrs by MTT assay relative to topotecan IC50. The series is classed as cell-based. The gist of the method:
as §2

The target is the same in series [5]. As to the kind of experiment: Reversal of ABCG2 (unknown origin)-mediated multidrug resistance in human S1-M1-80 cells assessed as fold-change in topotecan IC50 at 1 uM after 72 hrs by MTT assay relative to topotecan IC50. The series is classed as cell-based. The settings on record: s1-m1-80, 72 h. The method, boiled down:
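MTT readout in S1-M1-80 colon cancer cells (mitoxantrone-selected, held in 80 μM mitoxantrone, then drug-free 7 days before assay). Cells were seeded at 5000/well for 24 h, then given increasing mitoxantrone or topotecan with DMSO or non-toxic modulator for 72 h at 37 °C. IC50 came from fitted dose-response curves (at least three independent experiments). Fold-reversal = IC50 without modulator ÷ IC50 with modulator.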

Series [6] has as its system S1. The series is described as follows: Induction of apoptosis in human S1 cells assessed as early apoptotic cells at 10 uM incubated for 48 hrs by annexin V/propidium iodide staining based flow cytometry (reference value: 2%). Type of series: functional. The method, boiled down:
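S1 cells were exposed for 48 h to DMSO, 10 μM compound, 5 μM topotecan, or 5 μM topotecan plus 10 μM compound. They were then stained with 1.25 μg/mL annexin V–FITC and 0.1 mg/mL PI for 15 min at room temperature. 10000 cells per sample were analysed by flow cytometry; three independent experiments.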
For orientation: A flow cytometer gives signals particle by particle.

For series [7], the system named is S1. As to the kind of experiment: Cytotoxicity against human S1 cells after 72 hrs by MTT assay. The series is classed as functional, cell-based. The settings on record: S1, 72 h. The gist of the method: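 Cells seeded at 5000/well, allowed 24 h, then exposed to a concentration series for 72 h at 37 °C in DMSO vehicle (up to 0.5% v/v). HEK293 lines were read with CCK-8 and cancer lines with MTT. IC50 was taken from fitted dose-response curves over at least three independent experiments. Lines were kept drug-free for 7 days before assay.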

Another series deals with HEK293. As to the kind of experiment: Effect on topotecan-induced cytotoxicity against HEK293 cells assessed as fold change in topotecan IC50 at 2 uM after 72 hrs by CCK8 assay relative to topotecan IC50. The series is classed as cell-based. The following applies: human, hek293, 72 h. The gist of the method: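 Reversal assay in parental pcDNA-HEK293 and transfected HEK293 lines (ABCB1 for colchicine, ABCC1 for etoposide, ABCG2 for mitoxantrone/topotecan). Substrate drug series was given with or without nontoxic modulator (0.5, 1.0, 2.0 or 3.0 μM) for 72 h, with a CCK-8 read-out. Fold-reversal is substrate IC50 without modulator divided by IC50 with modulator. Three independent experiments.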

Each structure is given as a SMILES string. pIC50: −log10 of the molar value.

Broadly, the pIC50 is the IC50 on a negative log10 scale, so that one unit is a factor of ten. Read a low pIC50 as a large IC50. With `C=CC(C)(C)c1cc(/C=C/C(=O)c2ccc(O)cc2)c(OC)cc1O` [LICOAGROCHACONE A], the Activity result in series [1] was “Dose-dependent effect”; in the series on S1 [6] it was 1.7%. The “fold change (FC)” value in series [2] is given as 3.9; in series [3], 15.5; in series [4], 10.1; in series [5], 16.6; in the series on HEK293, 1. Moreover, the pIC50 with S1 [7] was 4.30 to 5.00.

The values are drawn from ChEMBL document CHEMBL4627381, “Licochalcone A Selectively Resensitizes ABCG2-Overexpressing Multidrug-Resistant Cancer Cells to Chemotherapeutic Drugs” (J Nat Prod, 2020).
